Eleven compounds from ChEMBL document CHEMBL1135426, “Synthesis, receptor potency, and selectivity of halogenated diphenylpiperidines as serotonin 5-HT2A ligands for PET or SPECT brain imaging” (J Med Chem, 2002) can be followed below.

The structures appear in SMILES notation. pKi: −log10 of the molar value.

T1 sequence (P28223 whole entry): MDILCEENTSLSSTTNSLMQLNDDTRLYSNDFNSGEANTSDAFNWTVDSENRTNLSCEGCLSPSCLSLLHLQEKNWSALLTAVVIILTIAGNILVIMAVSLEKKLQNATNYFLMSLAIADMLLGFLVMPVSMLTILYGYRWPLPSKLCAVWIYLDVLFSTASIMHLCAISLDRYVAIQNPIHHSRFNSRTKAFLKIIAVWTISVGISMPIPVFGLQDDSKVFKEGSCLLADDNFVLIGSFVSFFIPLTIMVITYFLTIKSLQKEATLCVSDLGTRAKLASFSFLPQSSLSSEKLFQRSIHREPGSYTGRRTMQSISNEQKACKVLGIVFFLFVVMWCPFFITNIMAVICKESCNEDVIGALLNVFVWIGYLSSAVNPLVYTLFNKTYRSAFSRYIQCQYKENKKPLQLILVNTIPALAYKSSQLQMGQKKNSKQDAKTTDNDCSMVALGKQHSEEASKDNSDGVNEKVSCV

One assay addresses T1, 5-hydroxytryptamine receptor 2A (Homo sapiens, UniProt P28223). Kind of assay: Binding affinity against 5-hydroxytryptamine 2A receptor in humans. An outline of the steps: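 Membranes of transfected COS-7 cells expressing human 5-HT2A, with 1.0 nM [3H]ketanserin, room temperature, 60 min. 10 µM altanserin as blank. Filtration and scintillation counting. Ki obtained by Cheng-Prusoff from the radioligand apparent Kd.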
In the case of `O=C(c1ccc(F)cc1)C1CCN(CCn2c(=S)[nH]c3ccccc3c2=O)CC1` [ALTANSERIN], the pKi (commonly the Ki on a negative log10 scale, so that one unit is a factor of ten) was 9.52.

The target in the next assay is T1, 5-hydroxytryptamine receptor 2A. Kind of assay: Tested on genetically transfected COS7 cell membranes selectively expressing human 5-hydroxytryptamine 2A receptor, using [3H]ketanserin as radioligand. In kind it is cell-based, COS-7. An outline of the steps: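 Membranes of transfected COS-7 cells expressing human 5-HT2A, with 1.0 nM [3H]ketanserin, room temperature, 60 min. 10 µM altanserin as blank. Filtration and scintillation counting. Competition curves over ≥6 concentrations yield IC50 ± SE. Ki obtained by Cheng-Prusoff from the radioligand apparent Kd.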
Take `O=C(c1ccc(F)cc1)C1CCN(Cc2ccccc2I)CC1`: the pKi was 6.72.
On the same count and under the same terms, the result for `OC(c1ccc(F)cc1)C1CCN(Cc2ccc(I)cc2)CC1` (stereo unspecified) reads less than 5.00; that for `OC(c1ccc(F)cc1)C1CCN(Cc2ccccc2I)CC1` (stereo unspecified), less than 5.00.
For the compound `OC(c1ccc(F)cc1)C1CCN(Cc2cccc(I)c2)CC1` (stereo unspecified), the pKi was less than 5.00.
Same read-out and setting: then `OC(c1ccc(F)cc1)C1CCN(CCc2ccc(I)cc2)CC1` (stereo unspecified), with 7.49; and `O=[N+]([O-])c1ccc(C(O)C2CCN(CCc3ccccc3)CC2)cc1` (stereo unspecified), with 8.94.
`OC(c1ccc(F)cc1)C1CCN(CCc2cccc(I)c2)CC1` (stereo unspecified) gave a pKi of 7.88.
Turning to `O=C(c1ccc(F)cc1)C1CCN(Cc2ccc(I)cc2)CC1`, the pKi was 6.64.
For `O=C(c1ccc([N+](=O)[O-])cc1)C1CCN(CCc2ccccc2)CC1`, the pKi was 8.03.
Still for that read-out and setting: then `O=C(c1ccc(F)cc1)C1CCN(Cc2cccc(I)c2)CC1`, with 7.90.
